The values below come from article PMC10746523 (iScience, 2023).

Molecules are shown by their SMILES. Read-outs that look alike come from different tables or passages of the source.

Data set [1] can be described thus: Competitive oxidation assay with the ketone 1. To be noted: ketone 1 (600 μM) alone treated with ONOO− (600 μM), Tris pH 7.5. Summed up: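 Ketone-competition variant of the microplate assay in 50 mM Tris pH 7.5: ketone competitor (600 μM) with ONOO⁻ (600 μM), alone or added after the probe (1 μM) had been pre-mixed 5 min with ONOO⁻ (600 μM). Probe plus ONOO⁻ without competitor was run in parallel. Fluorescence (ex/em 405/475 nm) was followed over time.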

For data set [2] the following is noted: cited from earlier work.
The nature of data set [3]: Photophysical characterization and relative fluorescence quantum yield. The format is physicochemical. To be noted: for Quantum Yield (relative fluorescence quantum yield, ΦFrel): ethanol, standard coumarin 343, 405/475 nm. Put shortly:
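Relative quantum yield in ethanol: absorbance at 405 nm and fluorescence at ex/em 405/475 nm were measured for samples and for the coumarin 343 reference (Q_r 0.63 in ethanol). The refractive-index ratio was taken as 1.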

Data set [4] in a line: Determination of pKa by UV-Vis absorbance. The data set is classed as physicochemical. To be noted: MES and Tris buffers of different pH, pH 5.2.
Data set [5] is described as follows: pH dependence of fluorescence intensity. To be noted: 405/475 nm; 1 µM. The data set is classed as physicochemical.
Data set [6] is described as follows: Microplate time- and pH-dependent fluorescence response to ONOO−. To be noted: probe 1 μM, ONOO− 600 μM. Put shortly: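 Water-soluble probe (1 μM) was treated with ONOO⁻ (600 μM) in 50 mM MES (pH 5.8) or 50 mM Tris (pH 6.8, 7.8, 8.8). Fluorescence (ex/em 405/475 nm) was read on a microplate reader over time and expressed relative to untreated samples at t = 0 min.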

Data set [7] can be described thus: Selectivity against RONS, microplate F/F0. To be noted: for F/F0: probe 1 μM. Summed up: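 Probe (1 μM final, from a 100 μM DMSO stock) was mixed with each RONS (estimated 600 μM) in 50 mM Tris pH 7.5 containing 600 μM EDTA. HO· was generated in situ from Fe(ClO₄)₂ plus H₂O₂ (36 mM), and ¹O₂ from NaOCl plus H₂O₂. Plate fluorescence (405/475 nm) was read at 1 and 60 min; F/F₀ = 60-min reading over t₀.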

The test system of a further data set is PCLS. The experiment in a line: Confocal imaging of PCLS exposed to nitrogen mustard. The format is cell-based, mice. Particulars: 75 μM TEG-TC-ONOO–, compared to 75 μM LNPs with ∼4 μM DPPC-TC-ONOO–.
The nature of data set [8]: Solubility, stated in words. Particulars: aqueous media and buffers. The data set is classed as physicochemical.
The conditions of data set [9]: in ethanol, cited from earlier work.

As for `O=C(CCc1ccc(O)cc1)C(F)(F)F` [Compound 1, 1,1,1-trifluoro-4-(4-hydroxyphenyl)butan-2-one], the fluorescence generation entry in [1] is “no fluorescence”.

Take `O=NOO` [ONOOH, peroxynitrous acid]: in [2], the chemical half-life is listed as 0.63 s and the pKa was 6.8. The biological half-life in data set [2] (estimated, depends on concentration of biological targets) is recorded as 10–20 ms.

In the case of `O=c1oc2cc(O)ccc2cc1-n1cc(COCCOCCOCCO)nn1` [TEG-TC, 7-hydroxy-3-(4-((2-(2-(2-hydroxyethoxy)ethoxy)ethoxy)methyl)-1H-1,2,3-triazol-1-yl)-2H-chromen-2-one], in data set [3], the Brightness worked out at 10305, the “Extinction Coefficient” value stood at 15613 M⁻¹ cm⁻¹, the “Max Em” value worked out at 471.4 nm and the “Max Ex” value was 397.0 nm. In addition, in data set [3], the Relative brightness is 41.1 and the “Quantum Yield (relative fluorescence quantum yield, ΦFrel)” value was 0.66. This molecule yielded a pKa in data set [4] of 7.1 ± 0.1. Moreover, the “fluorescence signal intensity at pH 7.5–8.8 relative to pH 5.8” value in data set [5] is on record as 18- to 20 fold.

Regarding `O=C(Oc1ccc(CCC(=O)C(F)(F)F)cc1)Oc1ccc2cc(-n3cc(COCCOCCOCCO)nn3)c(=O)oc2c1` [TEG-TC-ONOO^–, 3-(4-((2-(2-(2-hydroxyethoxy)ethoxy)ethoxy)methyl)-1H-1,2,3-triazol-1-yl)-2-oxo-2H-chromen-7-yl (4-(4,4,4-trifluoro-3-oxobutyl)phenyl) carbonate], in [3], the Brightness is 358, the “Extinction Coefficient” value stood at 4475 M⁻¹ cm⁻¹, the “Max Em” value came out at 472.0 nm and the “Max Ex” value came out at 400.0 nm. In [3], the Relative brightness was 1.4 and the “Quantum Yield (relative fluorescence quantum yield, ΦFrel)” value was found to be 0.08. Moreover, the fluorescence generation result in [6] (pH 5.8 and 6.8) is on record as “little or no fluorescence generation”. The “fluorescence relative to untreated sample (t = 0 min)” value in data set [6] (pH 7.8, until 30 min) is “up to 6.5 times”. Also, the “fluorescence relative to untreated sample (t = 0 min)” value in [6] (pH 8.8, until 30 min) is recorded as at most 8 times. The “relative fluorescence enhancement for ONOO− compared to the other RONS” value in data set [7] is on record as about 36 fold. In data set [7] (H2O2 600 μM, 60 min), the “fluorescence intensity stronger than background” value amounted to 16% and the F/F0 was determined as 1.16. Besides, in data set [7] (ONOO− 600 μM, 60 min), the increase in fluorescence is about 570% and the F/F0 is given as 6.69. Further, the increase in fluorescence in data set [7] (absence of a redox species, 60 min) turned out to be 13%. In data set [7] (absence of a redox species, 60 min, Tris pH 7.5), this molecule came in with a F/F0 of 1.13. Further, in data set [7] (species other than ONOO−, 600 μM, 60 min), the change in fluorescence entry is listed as “only negligible levels of change in fluorescence”. Moreover, the F/F0 in data set [7] (·NO 600 μM, 60 min) worked out at 1.03. Further, the “signal within PCLS exposed to NM (405 nm excitation)” value in the data set with PCLS is given as “considerably weak signals”. Also, the solubility entry in data set [8] is “highly soluble”.

As for `O=C(O)c1cc2cc3c4c(c2oc1=O)CCCN4CCC3` [coumarin 343], the “absolute fluorescence quantum yield (ΦF)” value in data set [9] was 0.63. Moreover, the “quantum yield of reference standard (Qr)” value in [9] (ref Sigma Aldrich) is given as 0.63.

One may read the pKa as the pH at which an ionisable group is half protonated.
